Source: ChEMBL document CHEMBL4350993, “Dipropargyl substituted diphenylpyrimidines as dual inhibitors of monoamine oxidase and acetylcholinesterase” (Eur J Med Chem, 2019)
Active and inactive are the calls of the source. The rule behind the calls is not given here.

What was measured:
[1] = molecular target: T1, Amine oxidase [flavin-containing] B (Homo sapiens, UniProt P27338); assay: (§1) Inhibition of human recombinant microsomal MAO-B expressed in baculovirus infected BTI-TN-5B1-4 cells assessed as reduction in production of H202 using p-tyramine as substrate incubated for 30 mins followed by substrate addition by horse radish peroxidase/Amplex red reagent based fluorescence assay; type: cell-based
T1 sequence (P27338 whole entry): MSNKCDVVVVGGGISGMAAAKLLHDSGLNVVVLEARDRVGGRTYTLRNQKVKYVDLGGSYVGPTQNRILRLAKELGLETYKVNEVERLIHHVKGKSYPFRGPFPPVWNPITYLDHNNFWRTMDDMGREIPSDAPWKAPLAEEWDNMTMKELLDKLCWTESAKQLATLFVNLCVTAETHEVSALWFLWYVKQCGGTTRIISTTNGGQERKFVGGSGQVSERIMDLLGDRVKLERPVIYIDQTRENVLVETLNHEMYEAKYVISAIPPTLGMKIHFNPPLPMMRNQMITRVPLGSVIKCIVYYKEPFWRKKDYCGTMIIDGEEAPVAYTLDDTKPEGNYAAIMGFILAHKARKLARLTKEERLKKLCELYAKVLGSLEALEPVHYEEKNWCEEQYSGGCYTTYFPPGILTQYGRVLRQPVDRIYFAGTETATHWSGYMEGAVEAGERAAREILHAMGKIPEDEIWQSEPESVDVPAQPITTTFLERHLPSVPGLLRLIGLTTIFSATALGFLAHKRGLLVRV

Homo sapiens = organism: Homo sapiens; assay: Selectivity index, ratio of IC50 for human recombinant microsomal MAO- A expressed in baculovirus infected BTI-TN-5B1- 4 cells using p-tyramine as substrate to IC50 for human recombinant microsomal MAO- B expressed in baculovirus infected BTI-TN-5B1- 4 cells using p-tyramine as substrate by horse radish peroxidase/Amplex red reagent based fluorescence assay
Method in brief: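 Recombinant hMAO-A (1.1 µg) or hMAO-B (7.5 µg) preincubated with inhibitor over a concentration range for 30 min at 37 °C in 0.05 M sodium phosphate, pH 7.4. Reaction started with 1 mM p-tyramine, 200 µM Amplex Red and 1 U/mL HRP (final concentrations). H₂O₂ was read by fluorescence (ex 545/em 590 nm) after 30 min dark incubation. Background without enzyme was subtracted; vehicle served as control.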

[2] = molecular target: T2, Amine oxidase [flavin-containing] A (Homo sapiens, UniProt P21397); assay: Inhibition of human recombinant microsomal MAO-A expressed in baculovirus infected BTI-TN-5B1-4 cells assessed as reduction in production of H202 using p-tyramine as substrate incubated for 30 mins followed by substrate addition by horse radish peroxidase/Amplex red reagent based fluorescence assay; type: cell-based
T2 sequence (P21397 whole entry): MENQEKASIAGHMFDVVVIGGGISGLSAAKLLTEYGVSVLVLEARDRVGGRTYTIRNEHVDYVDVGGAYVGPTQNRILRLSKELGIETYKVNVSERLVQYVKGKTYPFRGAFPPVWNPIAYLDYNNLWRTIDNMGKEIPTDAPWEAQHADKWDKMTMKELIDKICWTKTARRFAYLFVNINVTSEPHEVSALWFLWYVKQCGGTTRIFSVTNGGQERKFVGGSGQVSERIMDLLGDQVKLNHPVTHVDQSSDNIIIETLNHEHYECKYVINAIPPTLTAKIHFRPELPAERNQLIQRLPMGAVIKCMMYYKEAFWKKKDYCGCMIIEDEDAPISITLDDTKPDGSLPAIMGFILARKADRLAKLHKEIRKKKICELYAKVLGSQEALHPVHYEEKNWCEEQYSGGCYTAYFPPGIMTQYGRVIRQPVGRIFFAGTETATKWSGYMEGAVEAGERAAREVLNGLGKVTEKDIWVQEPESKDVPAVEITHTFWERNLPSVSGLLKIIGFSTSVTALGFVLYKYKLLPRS

Acetylcholinesterase = Acetylcholinesterase (Electrophorus electricus, UniProt O42275); assay: Inhibition of electric eel AChE assessed as reduction in production of H202 using acetylcholine as substrate incubated for 15 mins followed by substrate addition by horse radish peroxidase/Amplex red reagent based fluorescence assay
Acetylcholinesterase, sequence (O42275 whole entry): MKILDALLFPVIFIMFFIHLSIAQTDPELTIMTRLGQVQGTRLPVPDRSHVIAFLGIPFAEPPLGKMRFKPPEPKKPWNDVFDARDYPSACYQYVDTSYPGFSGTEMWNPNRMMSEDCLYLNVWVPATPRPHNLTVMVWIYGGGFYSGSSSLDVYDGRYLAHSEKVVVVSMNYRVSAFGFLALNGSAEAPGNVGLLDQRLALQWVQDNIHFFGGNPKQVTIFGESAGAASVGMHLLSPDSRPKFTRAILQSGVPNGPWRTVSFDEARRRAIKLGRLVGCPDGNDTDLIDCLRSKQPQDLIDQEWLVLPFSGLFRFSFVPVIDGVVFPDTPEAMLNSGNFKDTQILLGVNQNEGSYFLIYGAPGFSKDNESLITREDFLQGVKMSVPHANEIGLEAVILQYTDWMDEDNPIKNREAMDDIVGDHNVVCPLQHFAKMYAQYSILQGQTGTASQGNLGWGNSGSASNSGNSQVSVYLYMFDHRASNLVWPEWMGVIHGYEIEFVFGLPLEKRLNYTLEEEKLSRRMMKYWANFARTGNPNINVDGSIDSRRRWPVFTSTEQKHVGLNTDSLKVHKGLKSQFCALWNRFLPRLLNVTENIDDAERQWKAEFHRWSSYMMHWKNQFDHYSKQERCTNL

[3] = molecular target: Acetylcholinesterase (Electrophorus electricus) (UniProt O42275); details: at 1 to 5 µM
Acetylcholinesterase (Electrophorus electricus), sequence (O42275 24-633 limits assumed): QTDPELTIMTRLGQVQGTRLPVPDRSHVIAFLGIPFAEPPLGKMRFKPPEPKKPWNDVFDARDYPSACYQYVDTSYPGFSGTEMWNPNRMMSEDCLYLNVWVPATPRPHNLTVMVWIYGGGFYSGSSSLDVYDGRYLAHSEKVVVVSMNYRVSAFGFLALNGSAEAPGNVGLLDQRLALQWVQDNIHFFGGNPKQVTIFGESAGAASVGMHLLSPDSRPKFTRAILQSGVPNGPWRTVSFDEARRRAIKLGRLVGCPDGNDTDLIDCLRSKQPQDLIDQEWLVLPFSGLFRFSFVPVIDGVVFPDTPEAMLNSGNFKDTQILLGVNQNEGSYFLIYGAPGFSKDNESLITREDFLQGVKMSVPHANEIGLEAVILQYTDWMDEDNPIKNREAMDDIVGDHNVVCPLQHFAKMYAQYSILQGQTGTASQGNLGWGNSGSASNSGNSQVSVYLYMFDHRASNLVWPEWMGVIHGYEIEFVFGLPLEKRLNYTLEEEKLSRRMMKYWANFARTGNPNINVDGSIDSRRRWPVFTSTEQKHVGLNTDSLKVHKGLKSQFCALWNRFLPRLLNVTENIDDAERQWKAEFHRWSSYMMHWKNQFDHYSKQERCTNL

[4] = Octanol/water partition coefficient, logP of compound; type: physicochemical
SH-SY5Y [5] = assay: Neuroprotective activity against 6-OHDA induced toxicity in human SH-SY5Y cells assessed as cell viability at 25 uM preincubated for 4 hrs followed by 6-OHDA addition and measured after 24 hrs by MTT assay (reference value: 48.52 %); type: functional; details: read-out: Activity
SH-SY5Y [6] = assay: Inhibition of ROS generation in human SH-SY5Y cells at 25 uM measured after 24 hrs by DCF-DA dye based fluorescence assay relative to control; type: functional
Method in brief: (§2)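 SH-SY5Y cells, about 10,000/well, grown 24 h in DMEM/F-12 with 10% FBS, horse serum and 1% penicillin. Washed with PBS, then exposed to compound without FBS for 24 h (1, 5, 25 μM). Rinsed three times in PBS, loaded with H2DCF-DA (50 μM) for 30 min at 37 °C, rinsed again. Fluorescence read at ex 478 / em 518 nm.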

SH-SY5Y [7] = assay: Inhibition of ROS generation in human SH-SY5Y cells at 1 uM measured after 24 hrs by DCF-DA dye based fluorescence assay relative to control; type: functional; method in brief: as §2
[8] = Metal chelating activity of the compound assessed as formation of Fe2+ complex at 50 uM by UV-vis spectrophotometric analysis
Method in brief: (§3)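 Absorption spectra recorded by UV–vis spectrophotometry for compound alone (50 μM final) and with CuSO₄, FeSO₄ or FeCl₃ (50 μM final); chelation judged from spectral change.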

SH-SY5Y [9] = assay: Neuroprotective activity against 6-OHDA induced toxicity in human SH-SY5Y cells assessed as cell viability at 1 uM preincubated for 4 hrs followed by 6-OHDA addition and measured after 24 hrs by MTT assay (reference value: 48.52 %); type: functional; details: read-out: Activity
[10] = Cytotoxicity against human SH-SY5Y cells assessed as cell viability at 1 uM measured after 24 hrs by MTT assay relative to control; type: cell-based; details: read-out: Activity
Method in brief: (§4)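 SH-SY5Y cells, about 10,000/well, grown 24 h in DMEM/F-12 with 10% FBS, horse serum and 1% penicillin. Exposed to compound at 1, 5 or 25 μM for 24 h, serum-free, at 37 °C, 5% CO2. MTT added, 4 h at 37 °C, formazan dissolved in DMSO, OD read at 595 nm. Viability expressed relative to control.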

[11] = Metal chelating activity of the compound assessed as formation of Cu2+ complex at 50 uM by UV-vis spectrophotometric analysis; method in brief: as §3
[12] = molecular target: Acetylcholinesterase (Electrophorus electricus) (UniProt O42275); assay: Reversible inhibition of electric eel AChE assessed as recovery of enzyme activity at 0.1 times IC50 using acetylcholine as substrate relative to control
SH-SY5Y [13] = assay: Neuroprotective activity against 6-OHDA induced toxicity in human SH-SY5Y cells assessed as cell viability at 5 uM preincubated for 4 hrs followed by 6-OHDA addition and measured after 24 hrs by MTT assay (reference value: 48.52 %); type: functional; details: read-out: Activity
SH-SY5Y [14] = assay: Inhibition of ROS generation in human SH-SY5Y cells at 5 uM measured after 24 hrs by DCF-DA dye based fluorescence assay relative to control; type: functional; method in brief: as §2
[15] = molecular target: Acetylcholinesterase (Electrophorus electricus) (UniProt O42275); assay: Reversible inhibition of electric eel AChE assessed as recovery of enzyme activity at IC50 using acetylcholine as substrate relative to control
[16] = Metal chelating activity of the compound assessed as formation of Fe3+ complex at 50 uM by UV-vis spectrophotometric analysis; method in brief: as §3
[17] = molecular target: Acetylcholinesterase (Electrophorus electricus) (UniProt O42275); assay: Reversible inhibition of electric eel AChE assessed as recovery of enzyme activity at 100 times IC50 using acetylcholine as substrate relative to control
[18] = Cytotoxicity against human SH-SY5Y cells assessed as cell viability at 25 uM measured after 24 hrs by MTT assay relative to control; type: cell-based; details: read-out: Activity; method in brief: as §4
[19] = molecular target: Acetylcholinesterase (Electrophorus electricus) (UniProt O42275); assay: Reversible inhibition of electric eel AChE assessed as recovery of enzyme activity at 10 times IC50 using acetylcholine as substrate relative to control
[20] = Cytotoxicity against human SH-SY5Y cells assessed as cell viability at 5 uM measured after 24 hrs by MTT assay relative to control; type: cell-based; details: read-out: Activity; method in brief: as §4
[21] = molecular target: T2, Amine oxidase [flavin-containing] A; assay: as §1, with “MAO- A” for “MAO-B”, “BTI-TN-5B1- 4” for “BTI-TN-5B1-4”, “H202 at 50 uM” for “H202”; details: 0.5 h
Method in brief: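 Recombinant hMAO-A (1.1 µg protein) preincubated 30 min at 37 °C with test compound in 0.05 M sodium phosphate, pH 7.4. Reaction started with (final) 200 µM Amplex Red, 1 U/mL HRP and 1 mM p-tyramine. After 30 min in the dark, H2O2 read by fluorescence (ex 545/em 590 nm) at 37 °C. Background without enzyme subtracted; vehicle control.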

Structure (SMILES) | IC50 [1] [µM] | Ratio IC50 (Homo sapiens) | IC50 ([2]; read-out: IC50) [µM] | IC50 (Acetylcholinesterase) [µM] | IC50 ([2]; bti-tn-5b1-4) | inhibition at 50 µM [21] [%] | other results
C#CCOc1ccc(-c2cc(-c3ccccc3OCC#C)nc(-c3ccccc3)n2)cc1 | 14.4 | 1.5 | 22 | 7.25 | – | – | –
C#CCOc1ccc(-c2cc(-c3cccc(OCC#C)c3)nc(N)n2)cc1 | 1.49 | 16.1 | 24.1 | 1.74 | – | – | inhibition [3]: Active; logP [4]: 4.51; viability at 25 µM (SH-SY5Y [5]): 52.3%; inhibition at 25 µM (SH-SY5Y [6]): 41%; inhibition at 1 µM (SH-SY5Y [7]): 68.3%; Activity [8]: inactive; viability at 1 µM (SH-SY5Y [9]): 60.5%; viability at 24 h, 1 µM [10]: 87.3%; Activity [11]: inactive; inhibition [12]: 82.8%; viability at 5 µM (SH-SY5Y [13]): 59.5%; inhibition at 5 µM (SH-SY5Y [14]): 47.2%; inhibition [15]: 41.8%; Activity [16]: inactive; inhibition [17]: 7.35%; viability at 24 h, 25 µM [18]: 69.2%; inhibition [19]: 12.3%; viability at 24 h, 5 µM [20]: 79.6%
C#CCOc1ccc(-c2cc(-c3ccccc3OCC#C)nc(N)n2)cc1 | 22.1 | 1.3 | 28.6 | 1.81 | – | – | –
C#CCOc1ccc(-c2cc(-c3ccccc3OCC#C)nc(C)n2)cc1 | 18.1 | 1.3 | 23.2 | 2.56 | – | – | –
C#CCOc1ccc(-c2cc(-c3ccc(OCC#C)cc3)nc(C)n2)cc1 | 7.83 | 4.4 | 34.1 | 1.76 | – | – | –
C#CCOc1ccc(-c2cc(-c3ccc(OCC#C)cc3)nc(N)n2)cc1 | 3.3 | 9.7 | 32.1 | 1.35 | – | – | logP [4]: 4.52; viability at 25 µM (SH-SY5Y [5]): 53.6%; inhibition at 25 µM (SH-SY5Y [6]): 25.9%; inhibition at 1 µM (SH-SY5Y [7]): 89.8%; Activity [8]: inactive; viability at 1 µM (SH-SY5Y [9]): 66.6%; viability at 24 h, 1 µM [10]: 79%; Activity [11]: inactive; inhibition [12]: 66.5%; viability at 5 µM (SH-SY5Y [13]): 62.4%; inhibition at 5 µM (SH-SY5Y [14]): 30%; inhibition [15]: 42.4%; Activity [16]: inactive; inhibition [17]: 3.4%; viability at 24 h, 25 µM [18]: 72.6%; inhibition [19]: 10.2%; viability at 24 h, 5 µM [20]: 73%
C#CCOc1ccccc1-c1cc(-c2ccccc2OCC#C)nc(-c2ccccc2)n1 | 13.8 | > 4 | – | 8.12 | Not Active | < 50 | –
C#CCOc1cccc(-c2cc(-c3cccc(OCC#C)c3)nc(-c3ccccc3)n2)c1 | 23.4 | > 3 | – | 6.73 | Not Active | < 50 | –
C#CCOc1ccc(-c2cc(-c3ccc(OCC#C)c(OCC)c3)nc(-c3ccccc3)n2)cc1 | 29 | > 2 | – | 6.94 | Not Active | < 50 | –
C#CCOc1ccc(-c2cc(-c3ccc(OCC#C)c(OCC)c3)nc(C)n2)cc1 | 11 | > 5 | – | 6.38 | Not Active | < 50 | –
C#CCOc1ccc(-c2cc(-c3ccc(OCC#C)c(OCC)c3)nc(N)n2)cc1 | 14 | > 4 | – | 7.05 | Not Active | < 50 | –
C#CCOc1ccccc1-c1cc(-c2ccccc2OCC#C)nc(N)n1 | 11.1 | > 5 | – | 5.19 | Not Active | < 50 | –
C#CCOc1ccc(-c2cc(-c3ccc(OCC#C)cc3)nc(-c3ccccc3)n2)cc1 | 12.3 | 2.1 | 25.6 | 7.53 | – | – | –
C#CCOc1ccc(-c2cc(-c3cccc(OCC#C)c3)nc(C)n2)cc1 | 8.09 | 2.6 | 21.1 | 5.88 | – | – | –
C#CCOc1ccc(-c2cc(-c3ccc(OCC#C)c(OC)c3)nc(-c3ccccc3)n2)cc1 | 15.7 | 1.6 | 24.9 | 6.99 | – | – | –
C#CCOc1ccc(-c2cc(-c3cccc(OCC#C)c3)nc(-c3ccccc3)n2)cc1 | 17.7 | 1.5 | 25.8 | 4.39 | – | – | –
C#CCOc1ccc(-c2cc(-c3ccc(OCC#C)c(OC)c3)nc(C)n2)cc1 | 21.1 | 1.2 | 25 | 5.92 | – | – | –
C#CCOc1ccc(-c2cc(-c3ccc(OCC#C)c(OC)c3)nc(N)n2)cc1 | 20 | > 3 | – | 4.58 | Not Active | < 50 | –
C#CCOc1cccc(-c2cc(-c3cccc(OCC#C)c3)nc(N)n2)c1 | 22.1 | > 3 | – | 6.99 | Not Active | < 50 | –
